Laboratory results as given in ChEMBL document CHEMBL1159311, “Antiinflammatory constituents of Celastrus orbiculatus inhibit the NF-kappaB activation and NO production” (J Nat Prod, 2002).

Key:
RAW264.7 [1] = experiment: Antiinflammatory activity against mouse RAW264.7 cells assessed as inhibition of LPS-induced NO production […] assessed after 24 hrs by Griess reagent assay; format: functional, cell-based
Procedure, shortened: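 RAW264.7 cells were seeded at 1 × 10^5 cells/well and held 3 h. They were then stimulated with LPS (1 µg/mL) for 24 h with or without compound. Supernatant nitrite was measured by Griess reaction: equal volumes of supernatant and reagent (0.1% N-(1-naphthyl)ethylenediamine and 1% sulfanilamide in 5% phosphoric acid, 1:1), absorbance at 570 nm. Values were quantified against a sodium nitrite standard curve. Aminoguanidine served as reference. IC50 reported. Viability was checked by MTT.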

RAW264.7 [2] = experiment: Antiinflammatory activity against mouse RAW264.7 cells assessed as inhibition of LPS-induced NF-kappaB activation […] assessed after 24 hrs by SEAP reporter gene assay; format: functional, cell-based
Procedure, shortened: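 RAW264.7 cells stably carrying a plasmid with eight κB elements driving SEAP were seeded at 5 × 10^4 cells/well and held 3 h at 37 °C. Cells then received test compounds at various concentrations together with LPS (1 µg/mL) for 24 h. Supernatant was heated 65 °C for 5 min, then mixed with 2× SEAP buffer (2 M diethanolamine, 1 mM MgCl2, 20 mM L-homoarginine) for 10 min at 37 °C. p-Nitrophenyl phosphate substrate was added, incubated at 37 °C, and A405 read. Dose-response IC50 reported.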

SMILES | IC50 (RAW264.7 [1]) | IC50 (RAW264.7 [2])
CC1(C)CCC[C@@]2(C)C1=C(O)C(=O)c1cc(O)c(O)cc12 [CELAPHANOL A] | 32.6 µM | 18.2 µM
CC1=C(O)C(=O)C=C2C1=CC=C1[C@@]2(C)CC[C@@]2(C)[C@@H]3C[C@](C)(C(=O)O)CC[C@]3(C)CC[C@]12C [CELASTROL] | 0.23 µM | 0.27 µM
CC(=O)O[C@H]1C[C@@H](C)[C@]23OC(C)(C)[C@H](C[C@H](OC(=O)c4ccccc4)[C@]2(C)[C@H]1OC(C)=O)[C@H]3OC(=O)c1ccccc1 [ORBICULIN A] | > 300 µM | > 300 µM
CC(=O)O[C@H]1CC[C@@H](C)[C@]23OC(C)(C)[C@H](C[C@H](OC(=O)c4ccco4)[C@]12C)[C@H]3OC(=O)c1ccco1 [ORBICULIN D] | 43.6 µM | 36.7 µM
CC(=O)O[C@H]1C[C@@H](C)[C@]23OC(C)(C)[C@H](C[C@H](OC(=O)c4ccccc4)[C@]2(C)[C@H]1OC(C)=O)[C@H]3OC(=O)c1ccco1 [ORBICULIN E] | > 300 µM | > 300 µM
CC(=O)O[C@H]1[C@@H](OC(=O)c2ccco2)C[C@@H](C)[C@]23OC(C)(C)[C@H](C[C@H](OC(=O)c4ccccc4)[C@]12C)[C@H]3OC(=O)c1ccco1 [ORBICULIN F] | > 300 µM | > 300 µM
CC(=O)O[C@@H]1[C@@H]2[C@@H](OC(=O)c3ccco3)[C@]3(OC2(C)C)[C@H](C)CC[C@H](OC(C)=O)[C@@]3(C)[C@H]1OC(=O)c1ccco1 [ORBICULIN H] | 50.4 µM | 33.5 µM
CC(=O)O[C@H]1[C@@H](OC(=O)c2ccco2)C[C@@H](C)[C@]23OC(C)(C)[C@H](C[C@H](OC(=O)c4ccco4)[C@]12C)[C@H]3OC(=O)c1ccco1 [ORBICULIN I] | 51.2 µM | 61.5 µM
N=C(N)NN [PIMAGEDINE] | 16.3 µM | –
